Tests used:
[1] = Cytotoxicity against HEK293T cells assessed as cell viability at 2 to 64 uM after 24 hrs by MTT assay relative to control; format: cell-based, HEK-293T; settings: human, read-out: Activity
In short: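 MTT viability assay. RAW264.7 or HEK293T cells at (1.0−2.0) × 10^5 per well were exposed to a peptide concentration series for 24 h at 37 °C in 5% CO2. MTT was then added at 0.5 mg/mL final for 4 h; formazan was dissolved in DMSO and read at 570 nm. Results average three independent trials.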

[2] = tested on: Escherichia coli; experiment: Antibacterial activity against Escherichia coli ATCC 25922 after 24 hrs; format: functional; settings: ATCC 25922, 24 h
In short: (§1)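 Broth microdilution. Mid-log bacteria in MHB at a final (0.5−1) × 10^5 CFU/mL were mixed with equal volumes of peptide serially diluted in 0.2% BSA. Plates were incubated 24 h at 37 °C and read at A492. MIC is the lowest concentration inhibiting 95% of growth. Each test was repeated at least 3 times.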

[3] = tested on: Escherichia coli; experiment: Antibacterial activity against Escherichia coli 1005 after 24 hrs; format: functional; settings: Escherichia coli, 1005, 24 h; in short: as §1
[4] = tested on: Salmonella typhimurium; experiment: Antibacterial activity against Salmonella typhimurium ATCC 14028 after 24 hrs; format: functional, Salmonella enterica subsp. enterica serovar Typhimurium; settings: Salmonella enterica, ATCC 14028, 24 h; in short: as §1
[5] = tested on: Staphylococcus aureus; experiment: Antibacterial activity against methicillin-resistant Staphylococcus aureus ATCC 4330 after 24 hrs; format: functional; settings: ATCC 4330, 24 h
In short: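 Modified NCCLS broth microdilution. Mid-log bacteria at (0.5−1) × 10^5 CFU/mL in MHB were mixed 1:1 with peptide serially diluted in 0.2% BSA and incubated 24 h at 37 °C. Absorbance was read at 492 nm; MIC is the lowest concentration inhibiting 95% of growth. At least 3 repeats.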

[6] = tested on: Staphylococcus epidermidis; experiment: Antibacterial activity against Staphylococcus epidermidis ATCC 12228 after 24 hrs; format: functional; settings: ATCC 12228, 24 h; in short: as §1
[7] = tested on: Escherichia coli; experiment: Bactericidal activity against Escherichia coli 1005; format: functional; settings: read-out: MBC99.9
In short: (§2)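 Wells from the 24 h, 37 °C MHB microdilution plates (bacteria at a final (0.5−1) × 10^5 CFU/mL; peptide diluted in 0.2% BSA) were plated on agar and incubated overnight. MBC is the lowest concentration killing >99.9% of cells. Each test was reproduced at least 3 times.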

[8] = tested on: Staphylococcus aureus; experiment: Bactericidal activity against Staphylococcus aureus ATCC 29213; format: functional; settings: read-out: MBC99.9; in short: as §2
[9] = tested on: Staphylococcus aureus; experiment: Bactericidal activity against methicillin-resistant Staphylococcus aureus ATCC 4330; format: functional; settings: read-out: MBC99.9
In short: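 Bacteria at (0.5−1) × 10^5 CFU/mL in MHB were exposed to serially diluted peptide (0.2% BSA) for 24 h at 37 °C, then 50 μL aliquots were plated on agar overnight. MBC is the lowest concentration killing >99.9% of cells. At least 3 repeats.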

[10] = tested on: Staphylococcus aureus; experiment: Bactericidal activity against Staphylococcus aureus ATCC 25923; format: functional; settings: read-out: MBC99.9; in short: as §2
[11] = tested on: Candida albicans; experiment: Antifungal activity against Candida albicans SP3876 after 48 hrs by broth microdilution method; format: functional; settings: SP3876, 48 h
In short: (§3)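 Modified CLSI M27-A2 broth microdilution. Yeast at (0.5−1) × 10^3 CFU/mL in MOPS-buffered RPMI 1640 was mixed 1:1 with peptide serially diluted in 0.2% BSA and incubated 48 h at 28 °C. Absorbance was read at 492 nm; MIC is the lowest concentration inhibiting 95% of growth. Triplicate, three biological replicates.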

[12] = tested on: Candida albicans; experiment: Antifungal activity against Candida albicans isolated from alveolar fluid after 48 hrs by broth microdilution method; format: functional; in short: as §3
[13] = tested on: Candida albicans; experiment: Antifungal activity against Candida albicans 14936 after 48 hrs by broth microdilution method; format: functional; settings: Candida albicans, 14936, 48 h; in short: as §3
[14] = tested on: Candida albicans; experiment: Fungicidal activity against Candida albicans cgmcc 2.2086 after 96 hrs; format: functional; settings: cgmcc 2.2086, 96 h, read-out: MFC99.9
In short: (§4)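 After the 48 h, 28 °C broth microdilution in MOPS-buffered RPMI 1640 (inoculum (0.5−1) × 10^3 CFU/mL), 50 μL from each well was plated on YM agar for a further 48 h at 28 °C. MFC is the lowest concentration killing at least 99.9% of cells. Triplicate, three biological replicates.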

[15] = tested on: Candida albicans; experiment: Fungicidal activity against Candida albicans SP3903 after 96 hrs; format: functional; settings: SP3903, 96 h, read-out: MFC99.9; in short: as §4
[16] = tested on: Candida albicans; experiment: Fungicidal activity against Candida albicans SP3902 after 96 hrs; format: functional; settings: SP3902, 96 h, read-out: MFC99.9; in short: as §4
[17] = tested on: Candida albicans; experiment: Fungicidal activity against Candida albicans SP3876 after 96 hrs; format: functional; settings: SP3876, 96 h, read-out: MFC99.9; in short: as §4
[18] = tested on: Candida albicans; experiment: Fungicidal activity against Candida albicans isolated from alveolar fluid after 96 hrs; format: functional; settings: read-out: MFC99.9; in short: as §4
[19] = tested on: Candida albicans; experiment: Fungicidal activity against fluconazole-resistant Candida albicans 56452 after 96 hrs; format: functional; settings: Candida albicans, 56452, 96 h; read-out: MFC99.9; in short: as §4
[20] = tested on: Candida tropicalis; experiment: Fungicidal activity against Candida tropicalis cgmcc 2.1975 after 96 hrs; format: functional; settings: cgmcc 2.1975, 96 h, read-out: MFC99.9
In short: (§5)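 Wells from the 48 h, 28 °C RPMI 1640/MOPS microdilution plates were plated on YM agar and incubated a further 48 h at 28 °C. MFC is the lowest concentration killing at least 99.9% of cells. Run in triplicate with three biological replicates.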

[21] = tested on: Pichia kudriavzevii; experiment: Fungicidal activity against Candida krusei cgmcc 2.1857 after 96 hrs; format: functional; settings: cgmcc 2.1857, 96 h, read-out: MFC99.9; in short: as §5
[22] = tested on: Erythrocyte; experiment: Hemolytic activity in human RBC after 1 hr; format: ADME, cell-based
In short: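 Fresh human erythrocytes, diluted 10-fold in PBS pH 7.4, were mixed with equal volumes of peptide and held 1 h at 37 °C. After centrifugation at 1000g, supernatant hemoglobin was read at 576 nm. PBS set 0% and 0.1% Triton X-100 set 100% lysis. MHC is the concentration causing 10% hemolysis. At least three experiments were run, each in technical triplicate.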

[23] = tested on: Escherichia coli; experiment: Antibacterial activity against Escherichia coli ATCC 25922 after 18 hrs in presence of NH4Cl by broth dilution method; format: functional; settings: ATCC 25922, 18 h
[24] = tested on: Escherichia coli; experiment: Antibacterial activity against Escherichia coli ATCC 25922 after 18 hrs in presence of CaCl2 by broth dilution method; format: functional; settings: ATCC 25922, 18 h
[25] = tested on: Escherichia coli; experiment: Antibacterial activity against Escherichia coli ATCC 25922 after 18 hrs in presence of ZnCl2 by broth dilution method; format: functional; settings: ATCC 25922, 18 h
[26] = tested on: Candida albicans; experiment: Antifungal activity against Candida albicans cgmcc 2.2086 in presence of NaCl by broth dilution method; format: functional
[27] = tested on: Candida albicans; experiment: Antifungal activity against Candida albicans cgmcc 2.2086 in presence of MgCl2 by broth dilution method; format: functional
[28] = tested on: Candida albicans; experiment: Antifungal activity against Candida albicans cgmcc 2.2086 in presence of CaCl2 by broth dilution method; format: functional
[29] = tested on: Candida albicans; experiment: Antifungal activity against Candida albicans cgmcc 2.2086 in presence of ZnCl2 by broth dilution method; format: functional
[30] = tested on: Candida albicans; experiment: Antifungal activity against Candida albicans 58288 after 48 hrs by broth microdilution method; format: functional; settings: Candida albicans, 58288, 48 h; in short: as §3
[31] = tested on: Candida albicans; experiment: Fungicidal activity against Candida albicans 58288 after 96 hrs; format: functional; settings: Candida albicans, 58288, 96 h; read-out: MFC99.9; in short: as §4

In the case of H-FFRRFRRFF-NH2, the viability at 24 h, up to 64 µM [1] is reported as 70 to 80%, the MIC95 [2] is reported as 8 µM and the MIC95 [3] is reported as 8 µM. For the same substance, the MIC95 [4] was 4 µM, the MIC95 [5] was 4 µM and the MIC95 [6] was 4 µM. The MBC [7] was 16 µM, the MBC [8] was 32 µM and the MBC [9] was 4 µM. For the same substance, the MBC [10] was 8 µM, the MIC95 [11] was 16 µM and the MIC95 [12] was 16 µM. For the same substance, the MIC95 [13] was 16 µM, the MFC [14] was 32 µM and the MFC [15] was 16 µM. The MFC [16] was 32 µM, the MFC [17] was 32 µM and the MFC [18] was 32 µM. The MFC [19] was 16 µM, the MFC [20] was 8 µM and the MFC [21] was 4 µM. The HC10 [22] was > 128 µM, the MIC [23] was 8 µM and the MIC [24] was 32 µM. The MIC [25] was 8 µM, the MIC [26] was 16 µM and the MIC [27] was 16 µM. For the same substance, the MIC [28] was 32 µM, the MIC [29] was 32 µM and the MIC95 [30] was 16 µM. The MFC [31] was 32 µM.
For H-RLRLLLRLR-NH2, the viability at 24 h, up to 64 µM [1] was 70 to 80%, the MIC95 [2] was 4 µM and the MIC95 [3] was 4 µM. For the same substance, the MIC95 [4] was 4 µM, the MIC95 [5] was 4 µM and the MIC95 [6] was 4 µM. The MBC [7] was 8 µM, the MBC [8] was 8 µM and the MBC [9] was 4 µM. It also gave an MBC [10] of 8 µM, an MIC95 [11] of 4 µM and an MIC95 [12] of 8 µM. For the same substance, the MIC95 [13] was 4 µM, the MFC [14] was 16 µM and the MFC [15] was 8 µM. The MFC [16] was 8 µM, the MFC [17] was 4 µM and the MFC [18] was 16 µM. The MFC [19] was 8 µM, the MFC [20] was 4 µM and the MFC [21] was 8 µM. The HC10 [22] was > 128 µM, the MIC [23] was 4 µM and the MIC [24] was 8 µM. For the same substance, the MIC [25] was 8 µM, the MIC [26] was 32 µM and the MIC [27] was 8 µM. It also gave an MIC [28] of 64 µM, an MIC [29] of 8 µM and an MIC95 [30] of 8 µM. It also gave an MFC [31] of 16 µM.
Work on H-RIRIIIRIR-NH2 yielded a viability at 24 h, up to 64 µM [1] of 70 to 80%, an MIC95 [2] of 8 µM and an MIC95 [3] of 4 µM. It also gave an MIC95 [4] of 4 µM, an MIC95 [5] of 4 µM and an MIC95 [6] of 4 µM. For the same substance, the MBC [7] was 8 µM, the MBC [8] was 8 µM and the MBC [9] was 4 µM. For the same substance, the MBC [10] was 8 µM, the MIC95 [11] was 1 µM and the MIC95 [12] was 4 µM. The MIC95 [13] was 2 µM, the MFC [14] was 8 µM and the MFC [15] was 8 µM. The MFC [16] was 2 µM, the MFC [17] was 1 µM and the MFC [18] was 8 µM. The MFC [19] was 4 µM, the MFC [20] was 4 µM and the MFC [21] was 4 µM. For the same substance, the HC10 [22] was > 128 µM, the MIC [23] was 4 µM and the MIC [24] was 16 µM. The MIC [25] was 8 µM, the MIC [26] was 16 µM and the MIC [27] was 4 µM. The MIC [28] was 32 µM, the MIC [29] was 4 µM and the MIC95 [30] was 2 µM. For the same substance, the MFC [31] was 4 µM.

Source: ChEMBL document CHEMBL4177755, “Combating Drug-Resistant Fungi with Novel Imperfectly Amphipathic Palindromic Peptides” (J Med Chem, 2018)
